Results taken from ChEMBL document CHEMBL2057155, “Synthesis of betulinic acid derivatives as entry inhibitors against HIV-1 and bevirimat-resistant HIV-1 variants” (Bioorg Med Chem Lett, 2012).

Key:
[1] = tested on: Human immunodeficiency virus 1; test: Ratio of EC50 for bevirimat-resistant HIV1 NL4-3 harboring QVT motif of Gag SP1 V370A mutant to EC50 for wild type HIV1 NL4-3; assay type: functional
Summary of the method: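 Multi-cycle viral replication assay in MT4 cells infected with wild-type HIV-1 NL4-3 or the V370A Gag variant. EC50 was determined against each virus, and the fold ratio was taken as mutant EC50 over wild-type EC50.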

[2] = tested on: Human immunodeficiency virus 1; test: Antiviral activity against bevirimat-resistant HIV1 NL4-3 harboring QVT motif of Gag SP1 V370A mutant infected in human MT4 cells assessed as reduction of viral p24 level cells […] relative to wild type HIV1 NL4-3 after 4 days by ELISA; assay type: functional, organism-based; details: Human immunodeficiency virus 1, NL4-3, MT4, 96 h
[3] = Cytotoxicity against human TZM-bl assessed as cell viability at 4 uM after 2 days; assay type: cell-based; details: 48 h
Summary of the method: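 Toxicity to TZM-bl cells was checked within the single-cycle infection assay at 4 μM.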

[4] = Cytotoxicity against human MT4 assessed as cell viability after 2 days; assay type: cell-based; details: MT4 cells, read-out: TD50
[5] = tested on: Human immunodeficiency virus 1; test: Antiviral activity against HIV1 NL4-3 harboring QVT motif of Gag SP1 V370A mutant infected in human TZM-bl cells by fluorescence assay relative to wild type HIV1 NL4-3; assay type: functional
Summary of the method: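 Single-round infection of TZM-bl cells with HIV-1 NL4-3 or the NL4-3 V370A mutant. Tat-driven luciferase expression after viral entry was the read-out. Inhibition was taken as the reduction in luciferase signal relative to infected controls without compound, expressed as relative fluorescence units.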

Liver microsomes [6] = details: human, 1 µM
Liver microsomes [7] = test: Half life in human liver microsomes at 1 uM
[8] = tested on: Human immunodeficiency virus 1; test: Antiviral activity against HIV1 NL4-3 infected in human TZM-bl cells assessed as reduction in luciferase gene expression by luminescence assay; assay type: functional, organism-based; details: Human immunodeficiency virus 1, NL4-3, TZM-bl
Summary of the method: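 Single-cycle HIV-1 NL4-3 infection of TZM-bl cells; HIV-1 tat-driven luciferase expression after viral entry read as the measure of inhibition. […] control is NL4-3 infection without compound. Values are the mean of two or more independent experiments with standard deviation.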

[9] = tested on: Human immunodeficiency virus 1; test: Antiviral activity against wild type HIV1 NL4-3 infected in human MT4 cells assessed as reduction of viral p24 level cells […] relative to wild type HIV1 NL4-3 after 4 days by ELISA; assay type: functional, organism-based; details: Human immunodeficiency virus 1, NL4-3, MT4, 96 h
[10] = tested on: Human immunodeficiency virus 1; test: Antiviral activity against bevirimat-resistant HIV1 NL4-3 harboring QVT motif of Gag SP1 deltaT371 mutant infected in human MT4 cells assessed as reduction of viral p24 level cells […] relative to wild type HIV1 NL4-3 after 4 days by ELISA; assay type: functional, organism-based; details: Human immunodeficiency virus 1, NL4-3, MT4, 96 h
Summary of the method: (§1)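 Multi-cycle viral replication assay in MT4 cells, run in parallel against wild-type NL4-3 and NL4-3 variants carrying V370A, ΔV370 or ΔT371 in Gag.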

[11] = tested on: Human immunodeficiency virus 1; test: Antiviral activity against bevirimat-resistant HIV1 NL4-3 harboring QVT motif of Gag SP1 deltaV370 mutant infected in human MT4 cells assessed as reduction of viral p24 level cells […] relative to wild type HIV1 NL4-3 after 4 days by ELISA; assay type: functional, organism-based; details: Human immunodeficiency virus 1, NL4-3, MT4, 96 h; summary of the method: as §1

## C=C(C)[C@@H]1CC[C@]2(C(=O)NCCCCCCCCC(=O)N[C@@H](CCC(N)=O)C(=O)OC)CC[C@]3(C)[C@H](CC[C@@H]4[C@@]5(C)CC[C@H](O)C(C)(C)[C@@H]5CC[C@]43C)[C@@H]12
[1]
  Ratio EC50: 5
[2]
  EC50: 20 nM
[3]
  Activity: Non-toxic
[4]
  CC50 at 48 h: 4800 nM
[5]
  fold change (FC): 2
Liver microsomes [6]
  CLH: 230 µL/min/mg
Liver microsomes [7]
  t1/2: 30.13 min
[8]
  EC50: 90 nM
[9]
  EC50: 1720 nM

## C=C(C)[C@@H]1CC[C@]2(C(=O)NCCCCCCCNC(C)=O)CC[C@]3(C)[C@H](CC[C@@H]4[C@@]5(C)CC[C@H](O)C(C)(C)[C@@H]5CC[C@]43C)[C@@H]12
[2]
  EC50: 190 nM
[10]
  EC50: 27 nM
[3]
  Activity: Non-toxic
[4]
  CC50 at 48 h: 12600 nM
[5]
  fold change (FC): 2
[11]
  EC50: 6 nM
Liver microsomes [6]
  CLH: 272 µL/min/mg
Liver microsomes [7]
  t1/2: 25.48 min
[8]
  EC50: 80 nM
[9]
  EC50: 120 nM

## C=C(C)[C@@H]1CC[C@]2(C(=O)NCCCCCCCCC(=O)N[C@@H](CCC(N)=O)C(=O)OCc3ccccc3)CC[C@]3(C)[C@H](CC[C@@H]4[C@@]5(C)CC[C@H](O)C(C)(C)[C@@H]5CC[C@]43C)[C@@H]12
[1]
  Ratio EC50: 5
[2]
  EC50: 50 nM
[10]
  EC50: 26 nM
[3]
  Activity: Non-toxic
[4]
  CC50 at 48 h: 15000 nM
[5]
  fold change (FC): 2
[11]
  EC50: 23 nM
Liver microsomes [6]
  CLH: 169 µL/min/mg
Liver microsomes [7]
  t1/2: 41.01 min
[8]
  EC50: 120 nM
[9]
  EC50: 190 nM

## C=C(C)[C@@H]1CC[C@]2(C(=O)O)CC[C@]3(C)[C@H](CC[C@@H]4[C@@]5(C)CC[C@H](OC(=O)CC(C)(C)C(=O)O)C(C)(C)[C@@H]5CC[C@]43C)[C@@H]12 [BEVIRIMAT]
[2]
  EC50: > 4000 nM
[10]
  EC50: > 4000 nM
[4]
  CC50 at 48 h: > 10000 nM
[11]
  EC50: > 4000 nM
